# From ChEMBL document CHEMBL1255284, “Aspergillus section Fumigati: antifungal susceptibility patterns and sequence-based identification” (2008)
# Numbered stars: 1 amine (or outer) side, 2 acyl side, 3 side chain; on linkers, the order of the positions; unused ones are H or OH. Bridge positions count the residues as written; N and C are the ends. Square brackets hold non-standard residues; d marks the D form. Peptide text beside a SMILES is read from it. * marks the point of attachment. hTyr(3S-OH,4S-OH,3'-OSO3H) = N[C@H](C(=O)O)[C@H](O)[C@@H](O)c1ccc(O)c(OS(=O)(=O)O)c1; Orn(4R-OH,5R-OH) = O=C([C@H](C[C@@H](O)[C@@H](O)N[*:3])N[*:1])[*:2]; Pro(3S-OH,4S-Me) = C[C@H]1CN[C@H](C(=O)O)[C@H]1O; X1 = CCCCCOc1ccc(-c2cc(-c3ccc(C(=O)*)cc3)no2)cc1; Gln(3R-OH) = NC(=O)C[C@@H](O)[C@H](N)C(=O)O; Hyp = O=C(O)[C@@H]1C[C@@H](O)CN1
# Legend:
# Aspergillus lentulus [1] = experiment: Antimicrobial activity against Aspergillus lentulus isolate CNM-CM-1290 obtained from sputum of patient after 48 hrs by broth microdilution method; assay type: functional; conditions: isolate CNM-CM-1290, 48 h
# Procedure, shortened: (§1)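 CLSI M38-A broth microdilution with modifications: RPMI 1640 with L-glutamine, 2% glucose, buffered to pH 7 with 0.165 M MOPS. Inoculum of 1 × 10^5 to 5 × 10^5 CFU/ml from 3- to 5-day-old cultures. Incubated 35°C, 48 h, humid. Visual reading with a mirror. MIC is complete growth inhibition; echinocandin MEC is hyphal morphological alteration. Azoles 8 to 0.015 μg/ml; others 16 to 0.03 μg/ml.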
# Aspergillus lentulus [2] = experiment: Antimicrobial activity against Aspergillus lentulus isolate CNM-CM-3134 obtained from sputum of patient after 48 hrs by broth microdilution method; assay type: functional; conditions: isolate CNM-CM-3134, 48 h; procedure, shortened: as §1
# Aspergillus lentulus [3] = experiment: Antimicrobial activity against Aspergillus lentulus isolate CNM-CM-3364 obtained from bronchoalveolar lavage fluid of patient after 48 hrs by broth microdilution method; assay type: functional; conditions: isolate CNM-CM-3364, Lung; procedure, shortened: as §1
# Aspergillus lentulus [4] = experiment: Antimicrobial activity against Aspergillus lentulus isolate CNM-CM-3537 obtained from sputum of patient after 48 hrs by broth microdilution method; assay type: functional; conditions: isolate CNM-CM-3537, 48 h; procedure, shortened: as §1
# Aspergillus lentulus [5] = experiment: Antimicrobial activity against Aspergillus lentulus isolate CNM-CM-3538 obtained from sputum of patient after 48 hrs by broth microdilution method; assay type: functional; conditions: isolate CNM-CM-3538, 48 h; procedure, shortened: as §1
# Aspergillus lentulus [6] = experiment: Antimicrobial activity against Aspergillus lentulus isolate CNM-CM-3583 obtained from sputum of patient after 48 hrs by broth microdilution method; assay type: functional; conditions: isolate CNM-CM-3583, 48 h; procedure, shortened: as §1
# Aspergillus lentulus [7] = experiment: Antimicrobial activity against Aspergillus lentulus isolate CNM-CM-3599 obtained from sputum of patient after 48 hrs by broth microdilution method; assay type: functional; conditions: isolate CNM-CM-3599, 48 h; procedure, shortened: as §1
# Aspergillus lentulus [8] = experiment: Antimicrobial activity against Aspergillus lentulus isolate CNM-CM-4330 obtained from sputum of patient after 48 hrs by broth microdilution method; assay type: functional; conditions: isolate CNM-CM-4330, 48 h; procedure, shortened: as §1
# Aspergillus lentulus [9] = experiment: Antimicrobial activity against Aspergillus lentulus isolate CNM-CM-4370 obtained from sputum of patient after 48 hrs by broth microdilution method; assay type: functional; conditions: isolate CNM-CM-4370, 48 h; procedure, shortened: as §1
# Aspergillus lentulus [10] = experiment: Antimicrobial activity against Aspergillus lentulus isolate CNM-CM-4387 obtained from sputum of patient after 48 hrs by broth microdilution method; assay type: functional; conditions: isolate CNM-CM-4387, 48 h; procedure, shortened: as §1
# Aspergillus lentulus [11] = experiment: Antimicrobial activity against Aspergillus lentulus isolate CNM-CM-4415 obtained from sputum of patient after 48 hrs by broth microdilution method; assay type: functional; conditions: isolate CNM-CM-4415, 48 h; procedure, shortened: as §1
# Aspergillus lentulus [12] = experiment: Antimicrobial activity against Aspergillus lentulus isolate CNM-CM-4420 obtained from nail of patient after 48 hrs by broth microdilution method; assay type: functional; conditions: isolate CNM-CM-4420, 48 h; procedure, shortened: as §1
# Aspergillus lentulus [13] = experiment: Antimicrobial activity against Aspergillus lentulus isolate CNM-CM-4426 obtained from sputum of patient after 48 hrs by broth microdilution method; assay type: functional; conditions: isolate CNM-CM-4426, 48 h; procedure, shortened: as §1
# Aspergillus lentulus [14] = experiment: Antimicrobial activity against Aspergillus lentulus isolate CNM-CM-4428 obtained from skin of patient after 48 hrs by broth microdilution method; assay type: functional; conditions: isolate CNM-CM-4428, 48 h; procedure, shortened: as §1
# [15] = system: Aspergillus fumisynnematus; experiment: Antimicrobial activity against Aspergillus fumisynnematus isolate CNM-CM-4063 obtained from bronchoalveolar aspirate of patient after 48 hrs by broth microdilution method; assay type: functional; conditions: isolate CNM-CM-4063, Lung; procedure, shortened: as §1
# Neosartorya hiratsukae [16] = experiment: Antimicrobial activity against Neosartorya hiratsukae isolate CNM-CM-3303 obtained from skin of patient after 48 hrs by broth microdilution method; assay type: functional; conditions: Aspergillus hiratsukae, isolate CNM-CM-3303, 48 h; procedure, shortened: as §1
# Neosartorya hiratsukae [17] = experiment: Antimicrobial activity against Neosartorya hiratsukae isolate CNM-CM-3305 obtained from skin of patient after 48 hrs by broth microdilution method; assay type: functional; conditions: Aspergillus hiratsukae, isolate CNM-CM-3305, 48 h; procedure, shortened: as §1
# Neosartorya hiratsukae [18] = experiment: Antimicrobial activity against Neosartorya hiratsukae isolate CNM-CM-3764 obtained from oropharyngeal exudate of patient after 48 hrs by broth microdilution method; assay type: functional; conditions: Aspergillus hiratsukae, isolate CNM-CM-3764, 48 h; procedure, shortened: as §1
# Neosartorya hiratsukae [19] = experiment: Antimicrobial activity against Neosartorya hiratsukae isolate CNM-CM-3740 obtained from oropharyngeal exudate of patient after 48 hrs by broth microdilution method; assay type: functional; conditions: Aspergillus hiratsukae, isolate CNM-CM-3740, 48 h; procedure, shortened: as §1
# Neosartorya hiratsukae [20] = experiment: Antimicrobial activity against Neosartorya hiratsukae isolate CNM-CM-4328 obtained from cornea of patient after 48 hrs by broth microdilution method; assay type: functional; conditions: Aspergillus hiratsukae, isolate CNM-CM-4328, Cornea; procedure, shortened: as §1
# [21] = system: Neosartorya pseudofischeri; experiment: Antimicrobial activity against Neosartorya pseudofischeri isolate CNM-CM-3769 obtained from sputum of patient after 48 hrs by broth microdilution method; assay type: functional; conditions: Aspergillus thermomutatus
# Procedure, shortened: (§2)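 CLSI M38-A broth microdilution with modifications: RPMI 1640 with L-glutamine, MOPS-buffered to pH 7, plus 2% glucose. Inoculum 1 × 10^5 to 5 × 10^5 CFU/ml from 3–5-day cultures. Incubated at 35°C for 48 h, humid. Read visually with a mirror. MIC = complete growth inhibition; echinocandin MEC = altered hyphal morphology. QC strain A. fumigatus ATCC 2004305.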
# [22] = system: Neosartorya pseudofischeri; experiment: Antimicrobial activity against Neosartorya pseudofischeri isolate CNM-CM-2270 obtained from sputum of patient after 48 hrs by broth microdilution method; assay type: functional; conditions: Aspergillus thermomutatus, isolate CNM-CM-2270, 48 h; procedure, shortened: as §2
# [23] = system: Neosartorya pseudofischeri; experiment: Antimicrobial activity against Neosartorya pseudofischeri isolate CNM-CM-4060 obtained from sputum of patient after 48 hrs by broth microdilution method; assay type: functional; conditions: Aspergillus thermomutatus; procedure, shortened: as §2
# [24] = system: Neosartorya pseudofischeri; experiment: Antimicrobial activity against Neosartorya pseudofischeri isolate CNM-CM-3914 obtained from nail of patient after 48 hrs by broth microdilution method; assay type: functional; conditions: Aspergillus thermomutatus, isolate CNM-CM-3914, 48 h; procedure, shortened: as §2
# Aspergillus viridinutans [25] = experiment: Antimicrobial activity against Aspergillus viridinutans isolate CNM-CM-3147 obtained from oropharyngeal exudate of patient after 48 hrs by broth microdilution method; assay type: functional; conditions: isolate CNM-CM-3147, 48 h; procedure, shortened: as §1
# Aspergillus viridinutans [26] = experiment: Antimicrobial activity against Aspergillus viridinutans isolate CNM-CM-4518 obtained from nail of patient after 48 hrs by broth microdilution method; assay type: functional; conditions: isolate CNM-CM-4518, 48 h; procedure, shortened: as §1
# Aspergillus fumigatus = experiment: Antimicrobial activity against Aspergillus fumigatus ATCC 2004305 after 48 hrs by broth microdilution method; assay type: functional; conditions: ATCC 2004305, 48 h
# [27] = system: Aspergillus fumigatiaffinis; experiment: Antimicrobial activity against Aspergillus fumigatiaffinis isolate CNM-CM-2280 obtained from sputum of patient after 48 hrs by broth microdilution method; conditions: isolate CNM-CM-2280, 48 h
# [28] = system: Aspergillus fumigatiaffinis; experiment: Antimicrobial activity against Aspergillus fumigatiaffinis isolate CNM-CM-3227 obtained from bronchoalveolar lavage fluid of patient after 48 hrs by broth microdilution method; conditions: isolate CNM-CM-3227, Lung
compound,measurement,setting,value
"CCCCCOc1ccc(-c2cc(-c3ccc(C(=O)N[C@H]4C[C@@H](O)[C@@H](O)NC(=O)[C@@H]5[C@@H](O)[C@@H](C)CN5C(=O)[C@H]([C@H](O)CC(N)=O)NC(=O)[C@H]([C@H](O)[C@@H](O)c5ccc(O)c(OS(=O)(=O)O)c5)NC(=O)[C@@H]5C[C@@H](O)CN5C(=O)[C@H]([C@@H](C)O)NC4=O)cc3)no2)cc1 [MICAFUNGIN] (X1-[Orn(4R-OH,5R-OH)]T[Hyp][hTyr(3S-OH,4S-OH,3'-OSO3H)][Gln(3R-OH)][Pro(3S-OH,4S-Me)]; lactam 1-C)",minimal effective concentration,Aspergillus lentulus [1]; read-out: MEC,0.05 µg/mL
same,minimal effective concentration,Aspergillus lentulus [2]; read-out: MEC,0.07 µg/mL
same,minimal effective concentration,Aspergillus lentulus [3]; read-out: MEC,0.03 µg/mL
same,minimal effective concentration,Aspergillus lentulus [4]; read-out: MEC,0.04 µg/mL
same,minimal effective concentration,Aspergillus lentulus [5]; read-out: MEC,0.1 µg/mL
same,minimal effective concentration,Aspergillus lentulus [6]; read-out: MEC,0.03 µg/mL
same,minimal effective concentration,Aspergillus lentulus [7]; read-out: MEC,0.03 µg/mL
same,minimal effective concentration,Aspergillus lentulus [8]; read-out: MEC,0.03 µg/mL
same,minimal effective concentration,Aspergillus lentulus [9]; read-out: MEC,0.03 µg/mL
same,minimal effective concentration,Aspergillus lentulus [10]; read-out: MEC,0.03 µg/mL
same,minimal effective concentration,Aspergillus lentulus [11]; read-out: MEC,0.03 µg/mL
same,minimal effective concentration,Aspergillus lentulus [12]; read-out: MEC,0.03 µg/mL
same,minimal effective concentration,Aspergillus lentulus [13]; read-out: MEC,0.03 µg/mL
same,minimal effective concentration,Aspergillus lentulus [14]; read-out: MEC,0.03 µg/mL
same,minimal effective concentration,[15]; read-out: MEC,0.03 µg/mL
same,minimal effective concentration,Neosartorya hiratsukae [16]; read-out: MEC,0.03 µg/mL
same,minimal effective concentration,Neosartorya hiratsukae [17]; read-out: MEC,0.14 µg/mL
same,minimal effective concentration,Neosartorya hiratsukae [18]; read-out: MEC,0.04 µg/mL
same,minimal effective concentration,Neosartorya hiratsukae [19]; read-out: MEC,0.03 µg/mL
same,minimal effective concentration,Neosartorya hiratsukae [20]; read-out: MEC,0.03 µg/mL
same,minimal effective concentration,[21]; read-out: MEC,0.06 µg/mL
same,minimal effective concentration,[22]; read-out: MEC,0.26 µg/mL
same,minimal effective concentration,[23]; read-out: MEC,0.03 µg/mL
same,minimal effective concentration,[24]; read-out: MEC,0.03 µg/mL
same,minimal effective concentration,Aspergillus viridinutans [25]; read-out: MEC,0.2 µg/mL
same,minimal effective concentration,Aspergillus viridinutans [26]; read-out: MEC,0.03 µg/mL
same,minimal effective concentration,Aspergillus fumigatus; read-out: MEC,0.03 µg/mL
same,minimal effective concentration,[27]; read-out: MEC,0.04 µg/mL
same,minimal effective concentration,[28]; read-out: MEC,0.08 µg/mL
CC[C@@H]([C@H](C)O)n1ncn(-c2ccc(N3CCN(c4ccc(OC[C@@H]5CO[C@@](Cn6cncn6)(c6ccc(F)cc6F)C5)cc4)CC3)cc2)c1=O [POSACONAZOLE],MIC,Aspergillus lentulus [1],0.4 µg/mL
same,MIC,Aspergillus lentulus [2],0.56 µg/mL
same,MIC,Aspergillus lentulus [3],2 µg/mL
same,MIC,Aspergillus lentulus [4],0.28 µg/mL
same,MIC,Aspergillus lentulus [5],0.75 µg/mL
same,MIC,Aspergillus lentulus [6],0.25 µg/mL
same,MIC,Aspergillus lentulus [7],0.5 µg/mL
same,MIC,Aspergillus lentulus [8],0.12 µg/mL
same,MIC,Aspergillus lentulus [9],0.18 µg/mL
same,MIC,Aspergillus lentulus [10],0.25 µg/mL
same,MIC,Aspergillus lentulus [11],0.33 µg/mL
same,MIC,Aspergillus lentulus [12],0.33 µg/mL
same,MIC,Aspergillus lentulus [13],0.2 µg/mL
same,MIC,Aspergillus lentulus [14],0.62 µg/mL
same,MIC,[15],0.12 µg/mL
same,MIC,Neosartorya hiratsukae [16],0.06 µg/mL
same,MIC,Neosartorya hiratsukae [17],0.045 µg/mL
same,MIC,Neosartorya hiratsukae [18],0.16 µg/mL
same,MIC,Neosartorya hiratsukae [19],0.1 µg/mL
same,MIC,Neosartorya hiratsukae [20],0.09 µg/mL
same,MIC,[21],0.25 µg/mL
same,MIC,[22],0.31 µg/mL
same,MIC,[23],0.29 µg/mL
same,MIC,[24],0.5 µg/mL
same,MIC,Aspergillus viridinutans [25],0.41 µg/mL
same,MIC,Aspergillus viridinutans [26],0.25 µg/mL
same,MIC,Aspergillus fumigatus,0.03 µg/mL
same,MIC,[27],1.16 µg/mL
same,MIC,[28],0.625 µg/mL
